According to ChEMBL document CHEMBL3098012, “A novel tamoxifen derivative, ridaifen-F, is a nonpeptidic small-molecule proteasome inhibitor” (Eur J Med Chem, 2014):
pIC50, pKi: −log10 of the molar value. Active and inactive are the calls of the source. No cut-off for these calls is given here. Peptide text beside a SMILES is read from it. * marks the point of attachment. Cbz = O=C(OCc1ccccc1)*

Assays:
[1] = target: T1, Proteasome Macropain subunit MB1 (Homo sapiens, UniProt P28074); experiment: Inhibition of chymotrypsin-like activity of human 20S proteasome beta 5 subunit assessed as hydrolysis of succinyl-LLVY-AMC fluorogenic substrate measured for 1 hr by fluorometric analysis
T1 sequence (P28074 whole entry): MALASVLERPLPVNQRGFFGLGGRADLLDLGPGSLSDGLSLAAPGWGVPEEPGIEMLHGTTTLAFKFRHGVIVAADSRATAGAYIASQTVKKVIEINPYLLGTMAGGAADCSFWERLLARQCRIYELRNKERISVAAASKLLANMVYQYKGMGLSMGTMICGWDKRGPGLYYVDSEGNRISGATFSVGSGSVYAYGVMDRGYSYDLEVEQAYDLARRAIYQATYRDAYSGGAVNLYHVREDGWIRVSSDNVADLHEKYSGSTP
Outline: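 Purified human 20S proteasome (0.1 µg) incubated at 37 °C with 50 µM succinyl-LLVY-AMC (CT-L) or 20 µM Z-LLE-AMC (PGPH) and compound at 0.01–10 µM in 25 mM HEPES, 0.5 mM EDTA, 0.03% SDS. IC50 taken from inhibition curve; means of three experiments.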

[2] = Cytotoxicity against ER-negative HEK293 cells after 48 hrs by MTT assay; format: cell-based; conditions: human
Outline: (§1)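 HEK293 (DMEM) or HL-60 (IMDM) cells, each with 10% FBS plus penicillin/streptomycin, seeded 5×10^3 cells/well in duplicate. Exposed 48 h to compound at […]. MTT reduction read as 560/750 nm absorbance ratio after HCl/2-propanol extraction. CyT50 from inhibition curve; means of triplicate.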

[3] = test system: HL-60; experiment: Cytotoxicity against […] human HL60 cells after 48 hrs by MTT assay; format: functional; conditions: HL-60, 48 h; outline: as §1
[4] = organism: Homo sapiens; experiment: Inhibition of calpain (unknown origin) at >10 uM
[5] = organism: Homo sapiens; experiment: Inhibition of cathepsin (unknown origin) at >10 uM
[6] = target: T1, Proteasome Macropain subunit MB1; experiment: Noncompetitive inhibition of chymotrypsin-like activity of human 20S proteasome beta 5 subunit assessed as hydrolysis of succinyl-LLVY-AMC fluorogenic substrate Lineweaver-Burk plot analysis
[7] = target: T2, Proteasome component C5 (Homo sapiens) (UniProt P20618); experiment: Inhibition of biotin-labeled belactosin A binding to human 20S proteasome beta 1 subunit at 1 to 100 uM preincubated for 1 hr followed by biotin-labeled belactosin A treatment measured after 1 hr by Western blotting analysis
T2 sequence (whole entry): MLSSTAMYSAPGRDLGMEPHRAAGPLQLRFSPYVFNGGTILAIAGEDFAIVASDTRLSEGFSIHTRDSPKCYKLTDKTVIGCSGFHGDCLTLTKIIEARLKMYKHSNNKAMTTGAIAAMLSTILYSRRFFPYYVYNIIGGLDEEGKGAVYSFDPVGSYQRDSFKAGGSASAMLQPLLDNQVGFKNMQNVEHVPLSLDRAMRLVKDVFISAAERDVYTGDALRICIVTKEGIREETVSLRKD
Outline: (§2)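 Purified human 20S proteasomes preincubated with varying inhibitor concentrations 1 h at 37 °C, then biotin-belactosin A added at 1 μM for a further 1 h. Proteins separated by SDS-PAGE, blotted to PVDF, blocked with 5% skim milk; biotin-labeled subunits detected with streptavidin-HRP and ECL. MG132 used as control.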

[8] = target: Proteasome Macropain subunit (Homo sapiens) (UniProt P49721); experiment: Inhibition of biotin-labeled belactosin A binding to human 20S proteasome beta 2 subunit at 1 to 100 uM preincubated for 1 hr followed by biotin-labeled belactosin A treatment measured after 1 hr by Western blotting analysis; outline: as §2
Sequence of Proteasome Macropain subunit (Homo sapiens) (P49721 whole entry): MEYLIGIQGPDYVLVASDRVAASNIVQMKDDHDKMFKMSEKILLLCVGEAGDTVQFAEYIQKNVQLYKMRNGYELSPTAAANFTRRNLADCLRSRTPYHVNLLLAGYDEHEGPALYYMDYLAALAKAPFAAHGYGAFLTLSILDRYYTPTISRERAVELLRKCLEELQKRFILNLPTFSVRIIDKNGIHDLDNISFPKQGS

[9] = test system: HeLa; experiment: Induction of apoptosis in human HeLa cells assessed as PARP cleavage at 1 to 60 uM after 24 hrs by Western blotting analysis; format: functional, cell-based
Outline: (§3)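 HeLa cells seeded 4×10^5 cells/well, incubated 24 h with varying compound concentrations; PARP cleavage detected in lysates by Western blotting.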

[10] = test system: HeLa; experiment: Induction of apoptosis in human HeLa cells assessed as PARP cleavage after 24 hrs by Western blotting analysis; format: functional, cell-based; outline: as §3
[11] = test system: HeLa; experiment: Inhibition of proteasome in human HeLa cells assessed as accumulation of ubiquitinated proteins at 60 uM after 24 hrs by Western blotting analysis; format: cell-based
Outline: (§4)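 HeLa cells, 4×10^5 cells/well, treated 24 h with compound; vehicle control 0.25% DMSO. Lysed in Tris–HCl/2% SDS/glycerol buffer with protease and phosphatase inhibitors; 30 µg protein run on SDS-PAGE, PVDF blot probed with anti-ubiquitin (1:200), actin as loading reference, HRP secondary, ECL detection.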

[12] = target: T3, Proteasome Macropain subunit MB1 (Homo sapiens) (UniProt P28074); experiment: Inhibition of biotin-labeled belactosin A binding to human 20S proteasome beta 5 subunit at 100 uM preincubated for 1 hr followed by biotin-labeled belactosin A treatment measured after 1 hr by Western blotting analysis
T3 sequence (whole entry): T1 sequence (P28074 whole entry)
Outline: (§5)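 Purified human 20S proteasome preincubated 1 h at 37 °C with varying compound levels, then biotin-belactosin A added to 1 µM for a further 1 h. Proteins separated by SDS-PAGE, blotted to PVDF, milk-blocked; biotin-labelled subunits detected with streptavidin-HRP and ECL.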

[13] = target: T3, Proteasome Macropain subunit MB1 (Homo sapiens); experiment: Inhibition of biotin-labeled belactosin A binding to human 20S proteasome beta 5 subunit at 1 to 100 uM preincubated for 1 hr followed by biotin-labeled belactosin A treatment measured after 1 hr by Western blotting analysis; outline: as §5
[14] = target: T2, Proteasome component C5 (Homo sapiens); experiment: Inhibition of biotin-labeled belactosin A binding to human 20S proteasome beta 1 subunit preincubated for 1 hr followed by biotin-labeled belactosin A treatment measured after 1 hr by Western blotting analysis; outline: as §5
[15] = target: T2, Proteasome component C5 (Homo sapiens); experiment: Inhibition of biotin-labeled belactosin A binding to human 20S proteasome beta 1 subunit at 10 uM preincubated for 1 hr followed by biotin-labeled belactosin A treatment measured after 1 hr by Western blotting analysis; outline: as §5
[16] = target: T2, Proteasome component C5 (Homo sapiens); experiment: Inhibition of PGPH-like activity of human 20S proteasome beta 1 subunit assessed as hydrolysis of Z-LLE-AMC fluorogenic substrate at 10 uM measured for 1 hr by fluorometric analysis relative to control; set-up: scale not given: the % may be the effect or the level left
[17] = target: Proteasome Macropain subunit (Homo sapiens) (UniProt P49721); experiment: Inhibition of trypsin-like activity of human 20S proteasome beta 2 subunit assessed as hydrolysis of Boc-LRR-AMC fluorogenic substrate at 10 uM measured for 1 hr by fluorometric analysis relative to control; set-up: scale not given: the % may be the effect or the level left
[18] = target: T3, Proteasome Macropain subunit MB1 (Homo sapiens); experiment: Inhibition of chymotrypsin-like activity of human 20S proteasome beta 5 subunit assessed as hydrolysis of succinyl-LLVY-AMC fluorogenic substrate at 10 uM measured for 1 hr by fluorometric analysis relative to control; set-up: scale not given: the % may be the effect or the level left
[19] = test system: HeLa; experiment: Cell cycle arrest in human HeLa cells assessed as accumulation at sub G1 phase at 10 uM after 24 hrs by propidium iodide staining-based flow cytometric analysis (reference value: 2.2%); format: functional
[20] = test system: HeLa; experiment: Inhibition of proteasome in human HeLa cells assessed as accumulation of ubiquitinated proteins at 10 uM after 24 hrs by Western blotting analysis; format: cell-based; outline: as §4
[21] = target: T3, Proteasome Macropain subunit MB1 (Homo sapiens); conditions: 10 to 20 uM
[22] = target: Proteasome Macropain subunit (Homo sapiens) (UniProt P49721); conditions: 10 to 20 uM
[23] = target: T2, Proteasome component C5 (Homo sapiens); conditions: 10 to 20 uM

Compound	pIC50 [1]	CC50 at 48 h [2] [µM]	CC50 [3] [µM]	also measured
CCC(=C(c1ccc(OCCN2CCCC2)cc1)c1ccc(OCCN2CCCC2)cc1)c1ccccc1	5.18	–	–	inhibition [4]: inactive; inhibition [5]: inactive
C(=C(c1ccc(OCCN2CCCCCC2)cc1)c1ccc(OCCN2CCCCCC2)cc1)c1ccccc1	6.24	6.06	9.73	pKi [6]: 6.06
CCC(=C(c1ccc(OCCCN(C)C)cc1)c1ccc(OCCCN(C)C)cc1)c1ccccc1	< 5.00	–	–	inhibition [4]: inactive; inhibition [5]: inactive
CCC(=C(c1ccc(OCCN(CC)CC)cc1)c1ccc(OCCN(CC)CC)cc1)c1ccccc1	< 5.00	–	–	inhibition [4]: inactive; inhibition [5]: inactive
c1ccc(C(=C(c2ccc(OCCN3CCCCCC3)cc2)c2ccc(OCCN3CCCCCC3)cc2)c2ccccc2)cc1	5.93	23.2	> 30	pKi [6]: 5.96
c1ccc(Cc2ccc(OCCN3CCCCCC3)cc2)cc1	< 5.00	27	> 30	inhibition [7]: Active; inhibition [8]: Active; Activity [9]: inactive
CC(O)(c1ccc(OCCN2CCCCCC2)cc1)c1ccc(OCCN2CCCCCC2)cc1	5.78	22.7	7.06	–
c1cc(C(=C2CCCCC2)c2ccc(OCCN3CCCCCC3)cc2)ccc1OCCN1CCCCCC1	5.66	12.5	11.7	–
CC(c1ccc(OCCN2CCCCCC2)cc1)c1ccc(OCCN2CCCCCC2)cc1	6.10	8.12	21.4	–
c1cc(C2(c3ccc(OCCN4CCCCCC4)cc3)CCCCC2)ccc1OCCN1CCCCCC1	5.71	17.5	> 30	–
CC(C)(c1ccc(OCCN2CCCCCC2)cc1)c1ccc(OCCN2CCCCCC2)cc1	6.12	7.61	17.6	–
CCC(=C(c1ccc(OCCN2CCOCC2)cc1)c1ccc(OCCN2CCOCC2)cc1)c1ccccc1	5.14	–	–	inhibition [4]: inactive; inhibition [5]: inactive
CCC(=C(c1ccc(OCCCN2CCCC2)cc1)c1ccc(OCCCN2CCCC2)cc1)c1ccccc1	< 5.00	–	–	inhibition [4]: inactive; inhibition [5]: inactive
CC/C(=C(\c1ccccc1)c1ccc(OCCN(C)C)cc1)c1ccccc1	–	–	–	Activity [16]: 85%; Activity [17]: 112%; Activity [18]: 145%
CC(C)C[C@@H](C=O)NC(=O)[C@H](CC(C)C)NC(=O)[C@H](CC(C)C)NC(=O)OCc1ccccc1 [MG-132] (Cbz-Leu-Leu-Leu-aldehyde)	–	–	–	Activity [19]: 5.6%; inhibition [20]: Active; inhibition [21]: Active; inhibition [22]: Active; inhibition [23]: Active
c1ccc(C(=C(c2ccc(OCCN3CCCCCC3)cc2)c2ccc(OCCN3CCCCCC3)cc2)C2CCCCC2)cc1	< 5.00	> 30	> 30	–
CCC(=C(c1ccc(OCCN(C)C)cc1)c1ccc(OCCN(C)C)cc1)c1ccccc1	5.47	–	–	inhibition [4]: inactive; inhibition [5]: inactive

Continued, in another order:

pIC50 [1]	Compound	CC50 at 48 h [2] [µM]	CC50 [3] [µM]	also measured
< 5.00	CCCCC(CCCC)=C(c1ccc(OCCN2CCCCCC2)cc1)c1ccc(OCCN2CCCCCC2)cc1	> 30	25.3	–
5.98	C=C(c1ccc(OCCN2CCCCCC2)cc1)c1ccc(OCCN2CCCCCC2)cc1	9.8	10.7	–
6.05	CC(=C(c1ccc(OCCN2CCCCCC2)cc1)c1ccc(OCCN2CCCCCC2)cc1)c1ccccc1	18.9	6.87	–
< 5.00	CCCCCCC(CCCCCC)=C(c1ccc(OCCN2CCCCCC2)cc1)c1ccc(OCCN2CCCCCC2)cc1	> 30	> 30	–
< 5.00	CCCCCC(CCCCC)=C(c1ccc(OCCN2CCCCCC2)cc1)c1ccc(OCCN2CCCCCC2)cc1	14.5	> 30	–
5.47	CCCC(CCC)=C(c1ccc(OCCN2CCCCCC2)cc1)c1ccc(OCCN2CCCCCC2)cc1	> 30	> 30	–
6.17	c1cc(OCCN2CCCCCC2)ccc1Cc1ccc(OCCN2CCCCCC2)cc1	10.9	14.5	Activity [10]: Dose-dependent effect; inhibition [11]: Active; inhibition [12]: Active; inhibition [13]: Active; inhibition [14]: Dose-dependent effect; inhibition [15]: Active
5.78	CC(C)=C(c1ccc(OCCN2CCCCCC2)cc1)c1ccc(OCCN2CCCCCC2)cc1	11.1	10.7	–
5.86	CCCC(=C(c1ccc(OCCN2CCCCCC2)cc1)c1ccc(OCCN2CCCCCC2)cc1)c1ccccc1	26.8	4.3	–
5.78	O=C(c1ccc(OCCN2CCCCCC2)cc1)c1ccc(OCCN2CCCCCC2)cc1	13.9	> 30	–
5.80	CCC(CC)=C(c1ccc(OCCN2CCCCCC2)cc1)c1ccc(OCCN2CCCCCC2)cc1	6.02	8.87	–
< 5.00	CCC(=C(c1ccc(OCCN2CCCCC2)cc1)c1ccc(OCCN2CCCCC2)cc1)c1ccccc1	–	–	inhibition [4]: inactive; inhibition [5]: inactive
5.84	CCC=C(c1ccc(OCCN2CCCCCC2)cc1)c1ccc(OCCN2CCCCCC2)cc1	26.7	22.6	–
5.57	c1cc(C(=C2CCCC2)c2ccc(OCCN3CCCCCC3)cc2)ccc1OCCN1CCCCCC1	26.2	20.1	–
